In ChEMBL document CHEMBL1123736, “Dihydropyridazinone cardiotonics: synthesis and inotropic activity of 5'-(1,4,5,6-tetrahydro-6-oxo-3-pyridazinyl)spiro[cycloalkane- 1,3'-[3H]indol]-2'(1'H)-ones” (J Med Chem, 1987):

How the values were obtained:
Canis familiaris [1] = assay: Myocardial contractility in anesthetized dogs on intravenous administration; type: functional; settings: Canis lupus familiaris, Myocardium
In short: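 Open-chest, pentobarbital-anesthetized dogs. Right ventricular contractility was measured with a Walton-Brodie strain-gauge arch sutured to the ventricle, baseline 50 g tension. Increasing iv doses via the femoral vein at 5-min intervals; peak responses recorded; vehicle controls given. ED50 by linear regression, mean ± SEM (n > 2) or mean ± range (n = 2).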

[2] = molecular target: Phosphodiesterase; PDE3 & PDE4; assay: (§1) Inhibition of Sarcoplasmic Reticulum cAMP Phosphodiesterase from canine myocardium; type: tissue-based, Canis lupus familiaris
In short: (§2)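 PDE came from free sarcoplasmic reticulum vesicles (fraction E) of canine ventricles, stored at -80 °C. Two-step assay with 1 μM cAMP substrate, run 60 min at room temperature (22 ± 2 °C). Enzyme was added to hydrolyze less than 20% of the substrate.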

Canis familiaris [3] = assay: Decreased mean arterial blood pressure in anesthetized dogs after intravenous administration; type: functional, Canis lupus familiaris
Canis familiaris [4] = assay: Increased heart rate in anesthetized dogs after intravenous administration; type: functional, Canis lupus familiaris
[5] = molecular target: Phosphodiesterase; PDE3 & PDE4; assay: as §1; type: tissue-based, Canis lupus familiaris; remark: listed apart in the source
In short: as §2, with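 “substrate. Inhibitors were dissolved in DMSO, with 2.5% v/v carryover. IC50 and 95% confidence limits were obtained by regression of the logit transformation.” for “substrate.”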

Row | IC50 [2] [nM] | Ki [5] [nM] | SMILES | ED50 (Canis familiaris [1]) [mg/kg] | Decrease in MAP (Canis familiaris [3]) [%] | Increase in HR (Canis familiaris [4]) [%]
1 | 13 |  | CC1CC(=O)NN=C1c1ccc2c(c1)C1(CC1)C(=O)N2 (stereo not given) | 0.0015 | 35 | 17
2 | 290 |  | O=C1CCC(c2ccc3c(c2)C2(CCC2)C(=O)N3)=NN1 | 0.0348 | 17 | 13
3 | 930 |  | O=C1CCC(c2ccc3c(c2)C2(CCCC2)C(=O)N3)=NN1 | 0.133 | 17 | 14
4 | 130 | 80 | CC1(C)C(=O)Nc2ccc(C3=NNC(=O)CC3)cc21 [INDOLIDAN] | 0.0068 | 15.2 | 11.8

The remaining lines, values behind:

Row | SMILES | IC50 [2] [nM] | Ki [5] [nM] | ED50 (Canis familiaris [1]) [mg/kg] | Decrease in MAP (Canis familiaris [3]) [%] | Increase in HR (Canis familiaris [4]) [%]
5 | O=C1CCC(c2ccc(-n3ccnc3)cc2)=NN1 [IMAZODAN] |  |  | 0.045 |  | 
6 | CC1CC(O)=NN=C1c1ccc(-n2ccnc2)cc1 (stereo not given) [CI-930] |  |  | 0.013 |  | 
7 | Cc1[nH]c(=O)c(C#N)cc1-c1ccncc1 [MILRINONE] |  |  | 0.037 |  | 
